Assay results from ChEMBL document CHEMBL1649367, “Anti-breast cancer activity of some novel 1,2-dihydropyridine, thiophene and thiazole derivatives” (Eur J Med Chem, 2011).

Key:
MCF7 [1] = assay: Cytotoxicity against human MCF7 cells after 48 hrs by SRB assay; format: functional, cell-based
In short: (§1)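 MCF7 cells were seeded at 10⁴ cells/well and allowed to attach for 24 h. Compounds in DMSO were added at 10, 25, 50 and 100 µM, in triplicate wells, for 48 h at 37 °C under 5% CO₂. Cells were fixed and stained 30 min with 0.4% SRB in 1% acetic acid, and dye was recovered in Tris-EDTA for absorbance. IC50 came from the surviving-fraction curve; values are means of three experiments ± SE.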

MCF7 [2] = assay: Cytotoxicity against human MCF7 cells assessed as cell surviving fraction at 100 uM after 48 hrs by SRB assay; format: functional; in short: as §1
MCF7 [3] = assay: Cytotoxicity against human MCF7 cells assessed as cell surviving fraction at 10 uM after 48 hrs by SRB assay; format: functional; in short: as §1
MCF7 [4] = assay: Cytotoxicity against human MCF7 cells assessed as cell surviving fraction at 25 uM after 48 hrs by SRB assay; format: functional; in short: as §1
MCF7 [5] = assay: Cytotoxicity against human MCF7 cells assessed as cell surviving fraction at 50 uM after 48 hrs by SRB assay; format: functional; in short: as §1
[6] = Homo sapiens, MCF7, 48 h, read-out: IC50

Row | Compound | IC50 (MCF7 [1]; [6]) | Activity (MCF7 [2]) | Activity (MCF7 [3]) | Activity (MCF7 [4]) | Activity (MCF7 [5]) | IC50 (MCF7 [1]; mcf7)
1 | C/C(=N\NC(=O)c1sc(N)c(C#N)c1N)c1ccc(S(=O)(=O)N2CCCCC2)cc1 | 49.3 µM | 0.406 | 0.588 | 0.507 | 0.451 | –
2 | C/C(=N\NC(=O)c1sc(=S)n(-c2ccccc2)c1N)c1ccc(S(=O)(=O)N2CCCCC2)cc1 | 60.1 µM | 0.407 | 0.861 | 0.745 | 0.557 | –
3 | C/C(=N\NC(=O)c1sc2c(c1N)CCC2)c1ccc(S(=O)(=O)N2CCCCC2)cc1 | 75.3 µM | 0.375 | 0.942 | 0.857 | 0.552 | –
4 | CCOC(=O)c1c(-c2ccc(OC)cc2)c(C#N)c(=O)n(/N=C(\C)c2ccc(S(=O)(=O)N3CCCCC3)cc2)c1N | 51.2 µM | 0.375 | 0.972 | 0.657 | 0.452 | –
5 | CCOC(=O)c1c(-c2ccc(N(C)C)cc2)c(C#N)c(=O)n(/N=C(\C)c2ccc(S(=O)(=O)N3CCCCC3)cc2)c1N | 34.4 µM | 0.407 | 0.861 | 0.745 | 0.557 | –
6 | CCOC(=O)c1c(-c2ccc(O)c(OC)c2)c(C#N)c(=O)n(/N=C(\C)c2ccc(S(=O)(=O)N3CCCCC3)cc2)c1N | 38.7 µM | 0.478 | 0.921 | 0.694 | 0.621 | –
7 | C/C(=N\NC(=O)c1sc2c(c1N)CCCC2)c1ccc(S(=O)(=O)N2CCCCC2)cc1 | 87.8 µM | 0.558 | 0.971 | 0.994 | 0.621 | –
8 | CCOC(=O)c1c(-c2ccc(C)cc2)c(C#N)c(=O)n(/N=C(\C)c2ccc(S(=O)(=O)N3CCCCC3)cc2)c1N | 37.9 µM | 0.581 | 0.911 | 0.677 | 0.652 | –
9 | CCOC(=O)c1c(-c2ccc(Cl)cc2)c(C#N)c(=O)n(/N=C(\C)c2ccc(S(=O)(=O)N3CCCCC3)cc2)c1N | 20.6 µM | 0.553 | 0.818 | 0.723 | 0.622 | –
10 | C/C(=N\NC(=O)CC#N)c1ccc(S(=O)(=O)N2CCCCC2)cc1 | 44.2 µM | 0.511 | 0.944 | 0.666 | 0.44 | –
11 | COc1cccc2c1C(=O)c1c(O)c3c(c(O)c1C2=O)C[C@@](O)(C(=O)CO)C[C@@H]3O[C@H]1C[C@H](N)[C@H](O)[C@H](C)O1 [DOXORUBICIN] | 32 µM | 0.494 | 0.721 | – | 0.461 | –
12 | CCOC(=O)c1c(N)sc(C(=O)N/N=C(\C)c2ccc(S(=O)(=O)N3CCCCC3)cc2)c1N | – | 0.841 | 1.925 | 0.947 | 0.981 | Not Active
13 | C/C(=N\n1c(N)cc(N)c(C#N)c1=O)c1ccc(S(=O)(=O)N2CCCCC2)cc1 | 36.4 µM | 0.394 | 0.371 | 0.298 | 0.416 | –
14 | C/C(=N\n1c(O)cc(N)c(C#N)c1=O)c1ccc(S(=O)(=O)N2CCCCC2)cc1 | 74.6 µM | 0.437 | 0.748 | 0.54 | 0.433 | –
15 | CCOC(=O)c1c(-c2ccc(O)cc2)c(C#N)c(=O)n(/N=C(\C)c2ccc(S(=O)(=O)N3CCCCC3)cc2)c1N | 25.5 µM | 0.641 | 0.925 | 0.647 | 0.681 | –
